Blank lines part the entries; values can stand above or below the compound they belong to. Active and inactive are the calls of the source. No cut-off for these calls is given here.
Experiments:
[1] = Intrinsic clearance in cynomolgus monkey; assay type: ADME, Macaca fascicularis
[2] = Intrinsic clearance in rat; assay type: ADME
Cytochrome P450 2D6 = Cytochrome P450 2D6 (Homo sapiens, UniProt P10635); assay: Inhibition of CYP2D6 (unknown origin); assay type: ADME
[3] = Apparent permeability from basolateral to apical side in human Caco2 cells; assay type: ADME, cell-based; conditions: Caco-2
Method in brief: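 Caco-2 monolayer permeability measured in both the A-to-B and B-to-A directions and reported as P_app (×10⁻⁶ cm/s).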

[4] = Efflux ratio of apparent permeability in human Caco2 cells; assay type: ADME, cell-based; conditions: Caco-2
[5] = Apparent terminal half life in Sprague-Dawley rat plasma at 10 mg/kg, po or 2 mg/kg, iv administered as single dose by LC-MS/MS analysis; assay type: ADME, organism-based; conditions: read-out: betat1/2(app) (converted)
Method in brief: (§1)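 Single-dose PK in drug-naive adult male Sprague−Dawley rats, n = 3 per group: 3.1 μmol/kg IV in 5% DMSO/10% Solutol in saline (5 mL/kg), or 15.7 μmol/kg PO in 5% Solutol/10% Captisol in 25 mM PBS, pH adjusted to 2 with HCl. Plasma parameters reported as mean ± SD.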

[6] = Volume of distribution at steady state in cynomolgus monkey at 1 mg/kg, iv or 5 mg/kg, po measured up to 12 or 24 hrs post dose by LC-MS/MS analysis; assay type: ADME, organism-based, Macaca fascicularis; conditions: in vivo, read-out: Vdss
Method in brief: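 Three female cynomolgus monkeys per group, single dose: IV 1.5 μmol/kg in 5% DMSO/10% Solutol in saline, pH 6.5 (2 mL/kg), or PO 7.8 μmol/kg in 5% Solutol in 20% Captisol, 25 mM PBS, pH 2 (5 mL/kg). Parameters come from plasma concentration–time data; mean ± SD.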

[7] = AUClast in Sprague-Dawley rat plasma at 10 mg/kg, po or 2 mg/kg, iv administered as single dose measured up to 24 hrs post dose by LC-MS/MS analysis; assay type: ADME, organism-based; method in brief: as §1
[8] = Oral bioavailability in cynomolgus monkey at 5 mg/kg measured up to 24 hrs post dose by LC-MS/MS analysis; assay type: ADME, organism-based, Macaca fascicularis; conditions: in vivo
Method in brief: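 Three female cynomolgus monkeys per group; single oral dose of 7.8 μmol/kg in 5% Solutol in 20% Captisol, 25 mM PBS, pH 2 (5 mL/kg), with a separate IV arm at 1.5 μmol/kg in 5% DMSO/10% Solutol in saline, pH 6.5 (2 mL/kg). F = (AUC_INFpo × Dose_iv)/(AUC_INFiv × Dose_po); mean ± SD.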

[9] = Drug level in po dosed Sprague-Dawley rat brain measured 2 hrs post dose by LC-MS/MS analysis; assay type: ADME, organism-based; conditions: in vivo
[10] = Ratio of drug level in CSF to unbound plasma concentration in Sprague-Dawley rat at 3 to 10 mg/kg, po measured 2 hrs post dose by LC-MS/MS analysis; assay type: ADME, organism-based; conditions: in vivo
Method in brief: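 Drug-naive male Sprague–Dawley rats (n = 4–5/group) were dosed orally in 5% Solutol/10% Captisol in 25 mM PBS, pH 2, and euthanized by CO2 2 h post-dose. CSF (50–100 μL) was taken from the cisterna magna, and brain and plasma were collected; drug was measured in each matrix. Quantitation limit 1.0 ng/mL.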

[11] = Drug level in cynomolgus monkey plasma at 3 mg/kg, po measured at 0.5 hr post dose by LC-MS/MS analysis; assay type: ADME, organism-based, Macaca fascicularis
[12] = Drug level in cynomolgus monkey plasma at 10 mg/kg, po measured at 0.5 hr post dose by LC-MS/MS analysis; assay type: ADME, organism-based, Macaca fascicularis
Method in brief: (§2)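 Cynomolgus monkeys (n = 3/group) fitted with subcutaneous CSF ports were dosed orally at 0.4−15.7 μmol/kg in 5% Solutol plus 20% Captisol in 25 mM PBS, pH 2. CSF (about 0.30 mL) and blood were sampled predose and at 0.5, 1, 2, 3, 4, 8, 12 and 24 h. Quantitation limit 1.0 ng/mL; mean ± SD.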

[13] = Drug level in cynomolgus monkey plasma at 10 mg/kg, po measured at 8 hrs post dose by LC-MS/MS analysis; assay type: ADME, organism-based, Macaca fascicularis
[14] = Drug level in cynomolgus monkey CSF at 10 mg/kg, po measured at 4 hrs post dose by LC-MS/MS analysis; assay type: ADME, organism-based, Macaca fascicularis, Cerebrospinal fluid; conditions: read-out: Drug uptake; method in brief: as §2
[15] = Drug level in cynomolgus monkey CSF at 10 mg/kg, po measured at 12 hrs post dose by LC-MS/MS analysis; assay type: ADME, organism-based, Macaca fascicularis, Cerebrospinal fluid; conditions: read-out: Drug uptake; method in brief: as §2
[16] = Drug level in po dosed cynomolgus monkey plasma measured up to 24 hrs post dose by LC-MS/MS analysis; assay type: ADME, organism-based, Macaca fascicularis; conditions: in vivo
[17] = Toxicity in cynomolgus monkey assessed as gross behavioral abnormality at 0.3 to 10 mg/kg, po measured up to 24 hrs post dose; assay type: organism-based, Macaca fascicularis; conditions: in vivo
Method in brief: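 Cynomolgus monkeys (n = 3/group) received an oral dose of 0.4, 1.5, 4.7 or 15.7 μmol/kg in 5% Solutol/20% Captisol in 25 mM PBS, pH 2. CSF was drawn via subcutaneous ports and blood sampled predose and at 0.5–24 h.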

Rattus norvegicus [18] = assay: In vivo inhibition of glycine transporter-1 in po dosed Sprague-Dawley rat assessed as increase in CSF glycine level measured 2 hrs post dose by LC-MS/MS analysis; assay type: functional
Method in brief: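 Drug-naive adult male Sprague-Dawley rats, n = 4-5 per group, given a single oral dose of 0.4, 1.5, 4.7 or 15.7 μmol/kg. Vehicle was 5% Solutol + 10% Captisol in 25 mM PBS, pH 2. At 2 h, rats were killed by CO₂. CSF (50-100 μL) was taken from the cisterna magna, and brain and plasma were also collected. Glycine was measured by LC-MS/MS against a deuterated-glycine internal standard. Results given as % vehicle control (vehicle 30 min post-dose), mean ± SEM. Two-way ANOVA with Tukey test.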

[19] = Drug level in Sprague-Dawley rat plasma at 30 mg/kg, po measured 2 hrs post dose by LC-MS/MS analysis; assay type: ADME, organism-based
Method in brief: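 Drug-naive Sprague−Dawley rats (n = 4−5/group) were dosed orally once in 5% Solutol plus 20% Captisol in 25 mM PBS, pH 2, and euthanized 2 h later by CO₂. CSF was drawn from the cisterna magna. Drug was measured in CSF, brain and plasma; data as mean ± SEM.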

[20] = Drug level in Sprague-Dawley rat plasma at 1 mg/kg, po qd for 5 days measured 2 hrs post last dose by LC-MS/MS analysis; assay type: ADME, organism-based
Method in brief: (§3)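 Drug-naive Sprague−Dawley rats (n = 5/group) were dosed orally once daily for 5 days in 5% Solutol plus 20% Captisol in 25 mM PBS, pH 2, and sacrificed 2 h after the last dose. Drug was measured in CSF, brain and plasma; mean ± SEM.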

[21] = Drug level in Sprague-Dawley rat plasma at 10 mg/kg, po qd for 5 days measured 2 hrs post last dose by LC-MS/MS analysis; assay type: ADME, organism-based; method in brief: as §3
Rattus norvegicus [22] = assay: In vivo inhibition of glycine transporter-1 in Sprague-Dawley rat assessed as increase in CSF glycine level at 1 to 10 mg/kg, po qd for 5 days measured 48 hrs post last dose by LC-MS/MS analysis; assay type: functional, organism-based
Method in brief: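 Drug-naive Sprague-Dawley rats, n = 5 per group, dosed orally once daily for 5 days with vehicle or 1.6, 4.8 or 16.1 μmol/kg. Vehicle was 5% Solutol / 20% Captisol in 25 mM PBS, pH 2. Killed 2 h or 48 h after the last dose. CSF glycine was expressed as % of vehicle control (vehicle 2 h post last dose), mean ± SEM. Two-way ANOVA with Tukey test.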

Sequence of Cytochrome P450 2D6 (P10635 whole entry): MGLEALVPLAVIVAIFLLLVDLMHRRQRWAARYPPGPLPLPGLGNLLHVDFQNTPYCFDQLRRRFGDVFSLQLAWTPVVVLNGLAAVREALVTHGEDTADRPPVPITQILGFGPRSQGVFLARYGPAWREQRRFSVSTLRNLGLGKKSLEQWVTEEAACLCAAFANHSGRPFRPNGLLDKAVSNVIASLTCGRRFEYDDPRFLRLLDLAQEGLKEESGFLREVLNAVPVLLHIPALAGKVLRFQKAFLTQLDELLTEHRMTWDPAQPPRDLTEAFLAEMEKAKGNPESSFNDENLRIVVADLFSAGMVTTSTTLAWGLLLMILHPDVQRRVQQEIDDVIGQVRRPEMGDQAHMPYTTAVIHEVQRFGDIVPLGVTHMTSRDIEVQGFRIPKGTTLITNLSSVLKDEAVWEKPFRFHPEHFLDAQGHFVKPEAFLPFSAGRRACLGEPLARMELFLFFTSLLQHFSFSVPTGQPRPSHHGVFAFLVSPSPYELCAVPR

CL [1]: 12 microL/ml/min
CL [2]: 6 microL/ml/min
IC50 (Cytochrome P450 2D6): > 7.2 µM
Papp B→A [3]: 47.4 ×10⁻⁶ cm/s
efflux ratio [4]: 2
half-life [5]: 260 min
Vd [6]: 1.93 L/kg
AUC(0-t) at 24 h [7]: 1960 ng·h/mL
bioavailability [8]: 31%
Drug uptake [9]: Dose-dependent effect
Ratio [10]: > 0.1
concentration at 0.5 h [11]: 1.6 ng/mL
concentration at 0.5 h [12]: 67.9 ng/mL
concentration at 8 h [13]: 156 ng/mL
concentration at 4 h [14]: 8.4 ng/mL
concentration at 12 h [15]: 5 ng/mL
Drug uptake [16]: Dose-dependent effect
SMILES: CC(NC(=O)c1ccc(C(F)(F)F)cc1Cl)C1(N2CCN(S(=O)(=O)c3cn(C)nn3)CC2)CCC(F)(F)CC1.Cl (single isomer, unassigned; (+))
Activity [17]: Non-Toxic

concentration at 2 h [19]: 490 nM
concentration at 2 h [20]: 38.2 nM
concentration at 2 h [21]: 237 nM
SMILES: Cl.Cn1cc(S(=O)(=O)N2CCN(C3(CNC(=O)c4ccc(C(F)(F)F)cc4Cl)CCC(F)(F)CC3)CC2)nn1
ED200 (Rattus norvegicus [18]): 1.6 to 4.8 µmol/kg
inhibition (Rattus norvegicus [22]): inactive

Source: ChEMBL document CHEMBL4428077, “Synthesis and Biological Evaluation of N-((1-(4-(Sulfonyl)piperazin-1-yl)cycloalkyl)methyl)benzamide Inhibitors of Glycine Transporter-1” (J Med Chem, 2016)
